Test results from article PMC9310269 (Journal for Immunotherapy of Cancer, 2022).

Test system: MC38-hPD-L1 tumors
Assay: MC38-hPD-L1 tumor model in humanized PD-1 mice
Type: in vivo, mouse
Details: 10 mg/kg i.p.; p<0.001
Outline: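 Male C57BL/6N humanized PD-1 mice receive 1×10^6 MC38-hPD-L1 cells s.c. in the right flank. At day 12 (~60 mm3) they are randomized into 3 groups (N=6). Dosing is 10 mg/kg i.p. daily for 10 doses, or atezolizumab 10 mg/kg i.p. three times weekly, both over days 12–22. Tumour (X2Y0.5, caliper) and body weight are measured every 3 days. At day 30, tumours are enzymatically digested and analysed by flow cytometry.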

In the case of “atezolizumab: clinically relevant anti-PD-L1 antibody control in vivo”, the tumor growth inhibition is reported as “significant”.
